Results: ChEMBL document CHEMBL5357066, “Development of Novel Membrane Disrupting Lipoguanidine Compounds Sensitizing Gram-Negative Bacteria to Antibiotics” (ACS Med Chem Lett, 2024)
≈ marks a conversion by molar mass, not a printed value.

What was measured:
Pseudomonas aeruginosa [1] = assay: Antibacterial activity against Pseudomonas aeruginosa NCTC 13437 assessed as bacterial growth inhibition incubated for overnight by microbroth dilution method; assay type: functional
Method in brief: (§1)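 Broth microdilution in Tryptic Soy Broth. DMSO stocks were diluted in TSB as 2-fold series. Overnight TSB cultures were back-diluted to OD 0.01 and mixed 1:1 with compound. Incubation was overnight at 37 °C. MIC was the lowest concentration without visible growth (<0.1 OD600). DMSO vehicle was checked at equivalent concentrations.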

Klebsiella pneumoniae [2] = assay: Synergistic antibacterial activity against Klebsiella pneumoniae NCTC 13368 assessed as fold change in rifampicin MIC at <=0.25 times MIC incubated for overnight by microbroth dilution checkerboard assay relative to rifampicin alone; assay type: functional
Method in brief: (§2)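 Checkerboard run under the MIC conditions (TSB, overnight, 37 °C). Antibiotic and lipoguanidine 2-fold series were combined on one plate before bacteria were added. Growth/no-growth was scored as for the MIC (<0.1 OD600). Single-agent MICs were measured on the same plates. Three independent repeats were done.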

Staphylococcus aureus [3] = assay: Antibacterial activity against methicillin resistant Staphylococcus aureus USA 300 assessed as bacterial growth inhibition incubated for overnight by microbroth dilution method; assay type: functional
Method in brief: (§3)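 Microbroth dilution in Tryptic Soy Broth. DMSO stocks were diluted in TSB as 2-fold series. Overnight TSB cultures were back-diluted to OD 0.01 and mixed 1:1 with compound. Incubation was overnight at 37 °C. MIC is the lowest concentration with no visible growth (<0.1 OD600). DMSO at equivalent concentrations was checked.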

Pseudomonas aeruginosa [4] = assay: Antibacterial activity against Pseudomonas aeruginosa PAO1 assessed as bacterial growth inhibition incubated for overnight by microbroth dilution method; assay type: functional; method in brief: as §1
Acinetobacter baumannii [5] = assay: Synergistic antibacterial activity against Acinetobacter baumannii ATCC 17978 assessed as fold change in rifampicin MIC at <=0.25 times MIC incubated for overnight by microbroth dilution checkerboard assay relative to rifampicin alone; assay type: functional
Method in brief: (§4)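 Checkerboard microdilution under MIC conditions (TSB, overnight, 37 °C). Two-fold series of each agent were combined on one plate before bacteria were added, and single-agent MICs were measured on the same plate. FIC = sum of combination MIC/alone MIC for each agent, taken from the most synergistic well. Three independent repeats, mean ± SD. ≤0.5 was taken as strong synergy and 0.5–<1 as weak.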

Pseudomonas aeruginosa [6] = assay: Synergistic antibacterial activity against Pseudomonas aeruginosa PAO1 assessed as fold change in rifampicin MIC at <=0.25 times MIC incubated for overnight by microbroth dilution checkerboard assay relative to rifampicin alone; assay type: functional
Method in brief: (§5)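 Checkerboard microdilution in Tryptic Soy Broth, run like the MIC assay. Overnight TSB cultures were back-diluted to OD 0.01 and added 1:1 to the combined two-fold series of both agents, then incubated overnight at 37 °C. Growth/no-growth was called at <0.1 OD600. MICs alone were read on the same plates. FIC index came from the most synergistic well; three independent repeats, mean ± SD.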

Acinetobacter baumannii [7] = assay: Synergistic antibacterial activity against Acinetobacter baumannii ATCC 17978 assessed as rifampicin MIC at <=0.25 times MIC incubated for overnight by microbroth dilution checkerboard assay; assay type: functional; method in brief: as §4
Klebsiella pneumoniae [8] = assay: Synergistic antibacterial activity against […] Klebsiella pneumoniae M6 assessed as rifampicin MIC at <=0.25 times MIC incubated for overnight by microbroth dilution checkerboard assay; assay type: functional; method in brief: as §2
Acinetobacter baumannii [9] = assay: Antibacterial activity against Acinetobacter baumannii ATCC 17978 assessed as bacterial growth inhibition incubated for overnight by microbroth dilution method; assay type: functional; method in brief: as §1
Pseudomonas aeruginosa [10] = assay: Synergistic antibacterial activity against Pseudomonas aeruginosa NCTC 13437 assessed as fold change in rifampicin MIC at <=0.25 times MIC incubated for overnight by microbroth dilution checkerboard assay relative to rifampicin alone; assay type: functional; method in brief: as §5
Klebsiella pneumoniae [11] = assay: Antibacterial activity against ESBL Klebsiella pneumoniae NCTC 13368 assessed as bacterial growth inhibition incubated for overnight by microbroth dilution method
Escherichia coli [12] = assay: Antibacterial activity against Escherichia coli NCTC 12923 assessed as bacterial growth inhibition incubated for overnight by microbroth dilution method; assay type: functional; method in brief: as §1
Staphylococcus aureus [13] = assay: Antibacterial activity against methicillin sensitive Staphylococcus aureus 1199B assessed as bacterial growth inhibition incubated for overnight by microbroth dilution method; assay type: functional; method in brief: as §3
Escherichia coli [14] = assay: Synergistic antibacterial activity against Escherichia coli NCTC 12923 assessed as fold change in rifampicin MIC at <=0.25 times MIC incubated for overnight by microbroth dilution checkerboard assay relative to rifampicin alone; assay type: functional; method in brief: as §4
Klebsiella pneumoniae [15] = assay: Synergistic antibacterial activity against Klebsiella pneumoniae NCTC 13368 assessed as rifampicin MIC at <=0.25 times MIC incubated for overnight by microbroth dilution checkerboard assay; assay type: functional; method in brief: as §4
Acinetobacter baumannii [16] = assay: Synergistic antibacterial activity against Acinetobacter baumannii AYE assessed as fold change in rifampicin MIC at <=0.25 times MIC incubated for overnight by microbroth dilution checkerboard assay relative to rifampicin alone; assay type: functional; method in brief: as §4
Acinetobacter baumannii [17] = assay: Synergistic antibacterial activity against Acinetobacter baumannii AYE assessed as rifampicin MIC at <=0.25 times MIC incubated for overnight by microbroth dilution checkerboard assay; assay type: functional; method in brief: as §4
Staphylococcus aureus [18] = assay: Antibacterial activity against methicillin sensitive Staphylococcus aureus ATCC 9144 assessed as bacterial growth inhibition incubated for overnight by microbroth dilution method; assay type: functional; method in brief: as §3
Acinetobacter baumannii [19] = assay: Antibacterial activity against Acinetobacter baumannii AYE assessed as bacterial growth inhibition incubated for overnight by microbroth dilution method; assay type: functional; method in brief: as §1
Enterococcus faecalis [20] = assay: Antibacterial activity against vancomycin sensitive Enterococcus faecalis NCTC 775 assessed as bacterial growth inhibition incubated for overnight by microbroth dilution method
Escherichia coli [21] = assay: Synergistic antibacterial activity against Escherichia coli NCTC 12923 assessed as rifampicin MIC at <=0.25 times MIC incubated for overnight by microbroth dilution checkerboard assay; assay type: functional; method in brief: as §4
Enterococcus faecium = assay: Antibacterial activity against vancomycin resistant Enterococcus faecium NCTC 12204 assessed as bacterial growth inhibition incubated for overnight by microbroth dilution method; assay type: functional; method in brief: as §3
Pseudomonas aeruginosa [22] = assay: Synergistic antibacterial activity against Pseudomonas aeruginosa PAO1 assessed as rifampicin MIC at <=0.25 times MIC incubated for overnight by microbroth dilution checkerboard assay; assay type: functional; method in brief: as §5
Klebsiella pneumoniae [23] = assay: Antibacterial activity against Klebsiella pneumoniae M6 assessed as bacterial growth inhibition incubated for overnight by microbroth dilution method
Enterococcus faecalis [24] = assay: Antibacterial activity against vancomycin resistant Enterococcus faecalis NCTC 12201 assessed as bacterial growth inhibition incubated for overnight by microbroth dilution method; assay type: functional; method in brief: as §3
Pseudomonas aeruginosa [25] = assay: Synergistic antibacterial activity against Pseudomonas aeruginosa NCTC 13437 assessed as rifampicin MIC at <=0.25 times MIC incubated for overnight by microbroth dilution checkerboard assay; assay type: functional; method in brief: as §5
Staphylococcus aureus [26] = assay: Antibacterial activity against methicillin resistant Staphylococcus aureus NCTC 13616 assessed as bacterial growth inhibition incubated for overnight by microbroth dilution method; assay type: functional; method in brief: as §3
Pseudomonas aeruginosa [27] = assay: Synergistic antibacterial activity against Pseudomonas aeruginosa NCTC 13437 assessed as bacterial growth inhibition incubated for overnight in presence of PBMN by microbroth dilution method relative to control; assay type: functional
Method in brief: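 Adapted broth microdilution in TSB. The test compound was in a 2-fold dilution series, with PMBN added at a fixed 30 µg/mL. Bacteria at OD 0.02 were added, and plates were incubated overnight at 37 °C. Growth/no growth was read as for the MIC (<0.1 OD600).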

| Compound | MIC (Pseudomonas aeruginosa [1]) | fold change (FC) (Klebsiella pneumoniae [2]) | MIC (Staphylococcus aureus [3]) | MIC (Pseudomonas aeruginosa [4]) | fold change (FC) (Acinetobacter baumannii [5]) | fold change (FC) (Pseudomonas aeruginosa [6]) | MIC (Acinetobacter baumannii [7]) | MIC (Klebsiella pneumoniae [8]) | MIC (Acinetobacter baumannii [9]) | fold change (FC) (Pseudomonas aeruginosa [10]) | MIC (Klebsiella pneumoniae [11]) | MIC (Escherichia coli [12]) | MIC (Staphylococcus aureus [13]) | fold change (FC) (Escherichia coli [14]) | MIC (Klebsiella pneumoniae [15]) | fold change (FC) (Acinetobacter baumannii [16]) | MIC (Acinetobacter baumannii [17]) | MIC (Staphylococcus aureus [18]) | MIC (Acinetobacter baumannii [19]) | MIC (Enterococcus faecalis [20]) | other results |
| --- | --- | --- | --- | --- | --- | --- | --- | --- | --- | --- | --- | --- | --- | --- | --- | --- | --- | --- | --- | --- | --- |
| CC/C=C\C/C=C\C/C=C\CCCCCCCCNC(=N)NCCCCN | > 128 µg/mL | >=4 | 4 µg/mL (≈ 10.6 µM) | > 128 µg/mL | >=4 | 0 | ≤ 0.125 µg/mL | ≤ 0.125 µg/mL | 128 µg/mL (≈ 340 µM) | 0 | > 128 µg/mL | 32 µg/mL (≈ 85 µM) | 8 µg/mL (≈ 21.2 µM) | >=4 | ≤ 0.125 µg/mL | >=4 | ≤ 0.125 µg/mL | 8 µg/mL (≈ 21.2 µM) | 128 µg/mL (≈ 340 µM) | 8 µg/mL (≈ 21.2 µM) | MIC (Escherichia coli [21]): 1 µg/mL; MIC (Enterococcus faecium): 8 µg/mL (≈ 21.2 µM); MIC (Pseudomonas aeruginosa [22]): 16 µg/mL; MIC (Klebsiella pneumoniae [23]): 128 µg/mL (≈ 340 µM); MIC (Enterococcus faecalis [24]): 8 µg/mL (≈ 21.2 µM); MIC (Pseudomonas aeruginosa [25]): 16 µg/mL; MIC (Staphylococcus aureus [26]): 8 µg/mL (≈ 21.2 µM) |
| CCCCCCCC/C=C\CCCCCCCCNC(=N)NCCCCN | > 128 µg/mL | >=4 | 2 µg/mL (≈ 5.25 µM) | 128 µg/mL (≈ 336 µM) | >=4 | 0 | ≤ 0.125 µg/mL | 16 µg/mL | 8 µg/mL (≈ 21 µM) | 0 | 128 µg/mL (≈ 336 µM) | 8 µg/mL (≈ 21 µM) | 4 µg/mL (≈ 10.5 µM) | 0 | ≤ 0.125 µg/mL | >=4 | ≤ 0.125 µg/mL | 4 µg/mL (≈ 10.5 µM) | 16 µg/mL (≈ 42 µM) | 4 µg/mL (≈ 10.5 µM) | MIC (Escherichia coli [21]): 8 µg/mL; MIC (Enterococcus faecium): 4 µg/mL (≈ 10.5 µM); MIC (Pseudomonas aeruginosa [22]): 16 µg/mL; MIC (Klebsiella pneumoniae [23]): 8 µg/mL (≈ 21 µM); inhibition (INH) (Pseudomonas aeruginosa [27]): <20%; MIC (Enterococcus faecalis [24]): 4 µg/mL (≈ 10.5 µM); MIC (Pseudomonas aeruginosa [25]): 16 µg/mL; MIC (Staphylococcus aureus [26]): 4 µg/mL (≈ 10.5 µM) |
| CCCCCCCCCCCCNC(=N)NCCCCN | 64 µg/mL (≈ 214 µM) | >=4 | 4 µg/mL (≈ 13.4 µM) | > 128 µg/mL | >=4 | >=4 | ≤ 0.125 µg/mL | ≤ 0.125 µg/mL | 128 µg/mL (≈ 429 µM) | >=4 | > 128 µg/mL | 16 µg/mL (≈ 53.6 µM) | 4 µg/mL (≈ 13.4 µM) | >=4 | 0.25 µg/mL | >=4 | ≤ 0.125 µg/mL | 2 µg/mL (≈ 6.7 µM) | > 128 µg/mL | 8 µg/mL (≈ 26.8 µM) | MIC (Escherichia coli [21]): ≤ 0.125 µg/mL; MIC (Enterococcus faecium): 16 µg/mL (≈ 53.6 µM); MIC (Pseudomonas aeruginosa [22]): ≤ 0.125 µg/mL; MIC (Klebsiella pneumoniae [23]): > 128 µg/mL; inhibition (INH) (Pseudomonas aeruginosa [27]): <20%; MIC (Enterococcus faecalis [24]): 16 µg/mL (≈ 53.6 µM); MIC (Pseudomonas aeruginosa [25]): ≤ 0.125 µg/mL; MIC (Staphylococcus aureus [26]): 4 µg/mL (≈ 13.4 µM) |
